Data reported in ChEMBL document CHEMBL5543124, “Lead Compound Development of SRC-3 Inhibitors with Improved Pharmacokinetic Properties and Anticancer Efficacy” (J Med Chem, 2024).

What was measured:
[1] = system: MCF7; experiment: Cytotoxicity against human MCF7 cells assessed as inhibition of cell growth incubated for 72 hrs by MTT assay; format: functional, cell-based; conditions: MCF7, 72 h
[2] = Stability in CD-1 mouse plasma at 37.7 micromol/kg,ip administration measured after 22 hrs by LC-MS/MS analysis; format: ADME, cell-free; conditions: at 37.7 µmol/kg
In short: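 Female CD-1 mice (n=3) dosed i.p. at 37.7 μmol/kg (equimolar across compounds). Blood (20 μL) drawn at 0.25, 5 and 22 h and processed to plasma. Drug levels quantified by LC-MS/MS.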

[3] = Half life in human liver microsomes at 1 uM incubated for 30 mins in presence of NADPH by LC-MS/MS analysis; format: ADME, Microsome; conditions: 0.5 h
In short: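 Human liver microsomes (1 mg/mL final) in 100 mM phosphate buffer with or without NADPH; compound at 1 μM final, 37 °C. Samples taken at 0, 5, 10, 20, 30 min (0 and 30 min without NADPH), quenched with cold acetonitrile containing internal standards, analysed by LC-MS/MS; verapamil as control.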

[4] = biological target: Prostaglandin G/H synthase 1 (Homo sapiens, UniProt P23219); experiment: Inhibition of COX1 (unknown origin); format: toxicity
Chain of Prostaglandin G/H synthase 1 (P23219 whole entry): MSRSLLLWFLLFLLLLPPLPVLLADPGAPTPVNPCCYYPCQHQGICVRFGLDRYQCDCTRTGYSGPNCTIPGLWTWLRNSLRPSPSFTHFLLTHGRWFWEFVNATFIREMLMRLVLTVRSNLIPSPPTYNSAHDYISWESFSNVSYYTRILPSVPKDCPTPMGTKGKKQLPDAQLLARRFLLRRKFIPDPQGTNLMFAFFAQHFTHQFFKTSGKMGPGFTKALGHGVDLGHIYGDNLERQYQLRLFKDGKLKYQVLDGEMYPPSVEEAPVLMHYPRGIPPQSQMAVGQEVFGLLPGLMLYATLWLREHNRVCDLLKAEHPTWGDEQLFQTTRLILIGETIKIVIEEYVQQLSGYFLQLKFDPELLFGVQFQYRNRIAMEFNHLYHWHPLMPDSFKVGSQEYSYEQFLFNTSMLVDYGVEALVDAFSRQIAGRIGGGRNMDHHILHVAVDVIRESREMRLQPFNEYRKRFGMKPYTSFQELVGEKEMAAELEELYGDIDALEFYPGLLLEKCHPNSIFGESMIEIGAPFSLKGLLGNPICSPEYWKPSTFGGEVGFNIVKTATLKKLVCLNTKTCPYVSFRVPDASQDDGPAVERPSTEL
In short: (§1)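 Tested in a commercial off-target safety screening panel of 78 targets. Values reported as RC50, taken as IC50 except for agonist mode, where RC50 is EC50.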

[5] = AUC (0 to t) in CD-1 mouse at 10 mg/kg,po administration measured upto 48 hrs by LC-MS/MS analysis; format: ADME, organism-based; conditions: in vivo
In short: (§2)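 Oral gavage in ICR male mice (n = 3); dosing solution 1 mg/mL in 20% DMSO, 16% PEG, 4% dextrose in PBS. Tail-vein blood (10 μL) taken at 15, 30 min and 1, 2, 4, 8, 24, 48 h. Plasma quantified by LC-MS/MS against a 0.5–1000 ng/mL calibration; parameters from a non-compartmental extravascular model.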

[6] = Clearance in CD-1 mouse at 1 mg/kg,iv administration measured upto 48 hrs by LC-MS/MS analysis; format: ADME, organism-based; conditions: in vivo
In short: (§3)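 Single intravenous bolus in ICR male mice (n = 3, 6 weeks); dosing solution 0.5 mg/mL in 20% DMSO, 16% PEG, 4% dextrose in PBS. Tail-vein blood (10 μL) taken at 2, 5, 15, 30 min and 1, 2, 4, 8, 24, 48 h. Plasma quantified by LC-MS/MS against a 0.5–1000 ng/mL calibration; parameters from non-compartmental analysis.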

[7] = Toxicity in mouse assessed as mild stress at 100 mg/kg,po administration for 4 weeks; format: organism-based; conditions: in vivo, 672 h
In short: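 Mice dosed orally at up to 100 mg/kg, the highest dose tested. Observed for signs of stress.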

[8] = biological target: T1, Prostaglandin G/H synthase 2 (Homo sapiens, UniProt P35354); experiment: Inhibition of COX2 (unknown origin); format: toxicity; in short: as §1
T1 sequence (P35354 whole entry): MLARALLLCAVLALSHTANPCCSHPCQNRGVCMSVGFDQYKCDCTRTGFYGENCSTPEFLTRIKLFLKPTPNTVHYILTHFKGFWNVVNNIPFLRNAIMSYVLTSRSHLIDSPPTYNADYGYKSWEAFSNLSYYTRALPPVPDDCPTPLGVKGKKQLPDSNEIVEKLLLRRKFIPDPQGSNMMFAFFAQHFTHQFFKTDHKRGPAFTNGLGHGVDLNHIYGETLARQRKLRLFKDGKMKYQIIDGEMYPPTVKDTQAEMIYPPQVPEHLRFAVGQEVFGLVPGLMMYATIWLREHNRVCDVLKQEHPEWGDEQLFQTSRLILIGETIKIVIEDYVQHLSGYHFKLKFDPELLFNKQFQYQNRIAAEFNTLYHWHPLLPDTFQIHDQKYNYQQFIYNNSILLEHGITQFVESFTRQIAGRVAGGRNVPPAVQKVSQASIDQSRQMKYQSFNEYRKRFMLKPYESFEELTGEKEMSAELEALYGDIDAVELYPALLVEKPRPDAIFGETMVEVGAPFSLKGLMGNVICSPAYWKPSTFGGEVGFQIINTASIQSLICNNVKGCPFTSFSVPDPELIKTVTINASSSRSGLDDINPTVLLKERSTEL

[9] = Drug concentration in CD-1 mouse plasma at 37.7 micromol/kg,ip administration measured after 22 hrs by LC-MS/MS analysis; format: ADME, cell-free; conditions: dose 37.7 µmol/kg
In short: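 Female CD-1 mice (n = 3) dosed ip at 37.7 μmol/kg. Blood (20 μL) taken at 0.25, 5 and 22 h, processed to plasma, and drug quantified by LC-MS/MS.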

[10] = Cytotoxicity against CD-1 mouse Primary hepatocyte assessed as inhibition of cell growth incubated for 72 hrs by MTT assay; format: toxicity, cell-based; conditions: primary hepatocytes
[11] = Oral bioavailability in CD-1 mouse at 10 mg/kg administration measured upto 48 hrs by LC-MS/MS analysis; format: ADME, organism-based; conditions: in vivo
[12] = Cmax in CD-1 mouse at 1 mg/kg,iv administration measured upto 48 hrs by LC-MS/MS analysis; format: ADME, organism-based; conditions: in vivo; in short: as §3
[13] = Tmax in CD-1 mouse at 10 mg/kg,po administration measured upto 48 hrs by LC-MS/MS analysis; format: ADME, organism-based; conditions: in vivo
In short: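 Male ICR mice (n=3) dosed by oral gavage at 10 mg/kg from a 1 mg/mL solution in 20% DMSO/16% PEG/4% dextrose in PBS. Tail-vein blood (10 μL) drawn at 15 and 30 min and at 1, 2, 4, 8, 24 and 48 h. Plasma quantified by LC-MS/MS against calibration standards. Parameters from non-compartmental extravascular model.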

[14] = Toxicity in mouse assessed as body weight loss at 100 mg/kg,po administration for 4 weeks; format: organism-based; conditions: in vivo, 672 h
In short: (§4)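 Mice dosed orally once daily at 50 or 100 mg/kg for 4 weeks. Body weight monitored throughout.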

[15] = biological target: hERG (KCNH2) (Homo sapiens, UniProt Q12809); experiment: Inhibition of hERG transfected in HEK293 cells at 30 uM by patch clamp assay relative to control; format: toxicity, cell-based; conditions: HEK293 cells transfected with hERG
Chain of hERG (KCNH2) (Q12809 whole entry): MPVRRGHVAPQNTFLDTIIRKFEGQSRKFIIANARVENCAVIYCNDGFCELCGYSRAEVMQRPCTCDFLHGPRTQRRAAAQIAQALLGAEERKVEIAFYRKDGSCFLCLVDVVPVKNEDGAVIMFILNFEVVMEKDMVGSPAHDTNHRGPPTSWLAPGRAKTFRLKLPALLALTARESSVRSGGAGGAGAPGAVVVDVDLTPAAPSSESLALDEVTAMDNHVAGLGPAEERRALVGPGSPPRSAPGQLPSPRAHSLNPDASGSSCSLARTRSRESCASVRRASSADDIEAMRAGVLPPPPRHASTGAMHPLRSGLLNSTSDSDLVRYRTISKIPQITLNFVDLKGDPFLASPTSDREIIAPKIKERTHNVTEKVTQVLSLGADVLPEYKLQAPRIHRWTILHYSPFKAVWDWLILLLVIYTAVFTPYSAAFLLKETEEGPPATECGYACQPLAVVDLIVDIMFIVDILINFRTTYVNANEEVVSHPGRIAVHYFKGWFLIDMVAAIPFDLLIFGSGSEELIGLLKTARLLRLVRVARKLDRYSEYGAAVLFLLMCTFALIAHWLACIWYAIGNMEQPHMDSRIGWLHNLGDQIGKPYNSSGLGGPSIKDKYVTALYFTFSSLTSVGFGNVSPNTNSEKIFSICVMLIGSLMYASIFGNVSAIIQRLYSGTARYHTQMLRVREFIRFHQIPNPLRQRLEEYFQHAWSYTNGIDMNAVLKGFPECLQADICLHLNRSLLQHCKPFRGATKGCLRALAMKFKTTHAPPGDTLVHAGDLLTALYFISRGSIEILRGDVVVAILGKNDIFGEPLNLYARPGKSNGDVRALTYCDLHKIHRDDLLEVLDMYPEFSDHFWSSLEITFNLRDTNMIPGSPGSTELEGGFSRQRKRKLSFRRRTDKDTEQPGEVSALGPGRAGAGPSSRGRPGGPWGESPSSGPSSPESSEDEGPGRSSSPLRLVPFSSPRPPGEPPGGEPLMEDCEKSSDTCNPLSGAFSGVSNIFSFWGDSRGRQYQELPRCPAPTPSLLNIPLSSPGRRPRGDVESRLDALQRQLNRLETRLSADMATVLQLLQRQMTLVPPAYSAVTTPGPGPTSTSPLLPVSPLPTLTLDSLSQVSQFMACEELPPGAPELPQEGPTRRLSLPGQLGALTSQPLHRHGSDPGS

[16] = Half life in CD-1 mouse at 1 mg/kg,iv administration measured upto 48 hrs by LC-MS/MS analysis; format: ADME, organism-based; conditions: in vivo; in short: as §3
[17] = Toxicity in mouse assessed as body weight loss at 50 mg/kg,po administration for 4 weeks; format: organism-based; conditions: in vivo, 672 h; in short: as §4
[18] = AUC (0 to t) in CD-1 mouse at 1 mg/kg,iv administration measured upto 48 hrs by LC-MS/MS analysis; format: ADME, organism-based; conditions: in vivo; in short: as §3
[19] = Half life in CD-1 mouse at 10 mg/kg,po administration measured upto 48 hrs by LC-MS/MS analysis; format: ADME, organism-based; conditions: in vivo; in short: as §2
[20] = Tmax in CD-1 mouse at 1 mg/kg,iv administration measured upto 48 hrs by LC-MS/MS analysis; format: ADME, organism-based; conditions: in vivo
In short: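 Male ICR mice (n=3, 6 weeks) given 1 mg/kg i.v. from a 0.5 mg/mL solution in 20% DMSO/16% PEG/4% dextrose in PBS. Tail-vein blood (10 μL) drawn at 2, 5, 15 and 30 min and at 1, 2, 4, 8, 24 and 48 h. Plasma quantified by LC-MS/MS against 0.5–1000 ng/mL calibration standards with QC samples. Parameters from non-compartmental analysis.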

[21] = biological target: Voltage-gated inwardly rectifying potassium channel KCNH2 (Homo sapiens, UniProt Q12809); experiment: Inhibition of hERG transfected in HEK293 cells by patch clamp assay; format: toxicity, cell-based
Chain of Voltage-gated inwardly rectifying potassium channel KCNH2 (Q12809 whole entry): as above

[22] = Cmax in CD-1 mouse at 10 mg/kg,po administration measured upto 48 hrs by LC-MS/MS analysis; format: ADME, organism-based; conditions: in vivo; in short: as §2
[23] = system: CYP1A2; experiment: Stability in human liver microsomes assessed as CYP1A2-mediated drug metabolism incubated for 1 hr; format: ADME, Microsome; conditions: read-out: Drug metabolism
[24] = Stability in human plasma incubated upto 150 mins; format: ADME, cell-free; conditions: 2.5 h

`C/C(=N\N=c1/[nH]c2cc(F)c(F)cc2n1C)c1ccc(C(=O)N2CCOCC2)cn1` showed an IC50 [1] of 44.7 nM.
Work on `Cn1c(N2N=C(c3ccccn3)CC2=O)nc2ccccc21` yielded an IC50 [1] of over 1000 nM.
In the case of `C/C(=N\N=c1/[nH]c2cc(F)c(F)cc2n1C)c1cccs1`, the IC50 [1] is reported as over 1000 nM.
`C/C(=N\N=c1/[nH]c2cc(F)c(F)cc2n1C)c1ccc(-c2nnn[nH]2)cn1` gave an IC50 [1] of over 1000 nM.
Molecule `C/C(=N\N=c1n(C)c2ccccc2n1C)c1ccc(F)cn1` has an IC50 [1] of over 1000 nM.
Molecule `C/C(=N\N=c1/[nH]c2cc(F)c(F)cc2n1C)c1ccccc1` has an IC50 [1] of over 1000 nM.
In the case of `C/C(=N\N=c1/[nH]c2cc(F)c(F)cc2n1C)c1ccc(C(=O)O)cn1`, the IC50 [1] is reported as over 1000 nM.
`COC(=O)c1ccc(/C(C)=N/N=c2\[nH]c3cc(F)c(F)cc3n2C)nc1` gave an IC50 [1] of 2.9 nM.
For `C/C(=N\Nc1nc2ccccc2n1C)c1ccc(F)cn1`, the Stability [2] was “Stable”, the IC50 [1] was 5.4 nM and the t1/2 [3] was 4.93 min.
Work on `Cn1c(NNC(=O)c2ccccn2)nc2ccccc21` yielded an IC50 [1] of 494 nM.
With `C/C(=N\N=c1/[nH]c2cc(F)c(F)cc2n1C)c1ccc(OCCCN2CCOCC2)cn1` the IC50 [1] was 30.5 nM.
For `C/C(=N\Nc1nc2cc(F)c(F)cc2n1C)c1ncccn1`, the IC50 [4] was 2900 nM, the AUCt [5] was 477 ng·h/mL and the Stability [2] was “Stable”. For the same molecule, the clearance [6] was 176 mL/min/kg, the Activity [7] was “Non-Toxic” and the IC50 [8] was 2400 nM. It also gave a concentration at 22 h [9] of 117 nM, an IC50 at 72 h [10] of over 1000 nM and an F [11] of 54.4%. For the same molecule, the Cmax [12] was 552 ng/mL, the Tmax [13] was 15 min and the Activity [14] was “Non-Toxic”. For the same molecule, the inhibition at 30 µM [15] was under 50%, the t1/2 [16] was 195 min and the Activity [17] was “Non-Toxic”. For the same molecule, the AUCt [18] was 87.6 ng·h/mL, the t1/2 [19] was 545 min and the Tmax [20] was 1.98 min. For the same molecule, the t1/2 [3] was 3.71 min, the IC50 [21] was over 30000 nM and the Cmax [22] was 89 ng/mL. The metabolised at 1 h [23] was 98% and the Stability [24] was “Stable”.
In the case of `C/C(=N\N=c1/[nH]c2cc(F)c(F)cc2n1C)c1ccc(-c2cnn(C)c2)cn1`, the IC50 [1] is reported as 6.7 nM.
With `C/C(=N\Nc1nc2cc(F)ccc2n1C)c1ccc(F)cn1` the Stability [2] was “Stable”, the IC50 [1] was 2.5 nM and the t1/2 [3] was 5.76 min.
In the case of `C/C(=N\N=c1/[nH]c2cc(F)c(F)cc2n1C)c1ccc(C(N)=O)cn1`, the IC50 [1] is reported as 2.7 nM.
With `C/C(=N\N=c1/[nH]c2cc(F)c(F)cc2n1C)c1ccncc1` the IC50 [1] was over 1000 nM.
`C/C(=N\N=c1/[nH]c2cc(F)c(F)cc2n1C)c1cn(C)cn1` showed an IC50 [1] of over 1000 nM.
`C/C(=N\N=c1/[nH]c2cc(F)c(F)cc2n1C)c1ccncn1` showed an IC50 [1] of 10.7 nM.
In the case of `C/C(=N\N=c1/[nH]c2cc(F)c(F)cc2n1C)c1ccc(OCCCS(C)(=O)=O)cn1`, the IC50 [1] is reported as 249 nM.
For `C/C(=N\N=c1/[nH]c2cc(F)c(F)cc2n1C)c1cocn1`, the IC50 [1] was over 1000 nM.
`C/C(=N\N=c1/[nH]c2cc(F)c(F)cc2n1C)c1ccccn1` showed an IC50 [1] of 6.3 nM.
With `C/C(=N\N=c1/sc2ccccc2n1C)c1ccc(F)cn1` the IC50 [1] was over 1000 nM.
In the case of `C/C(=N\Nc1nc2ccccc2n1C)c1ccccn1`, the IC50 [1] is reported as 22 nM and the t1/2 [3] is reported as 3 min.
With `C/C(=N\Oc1nc2ccccc2n1C)c1ccccn1` the IC50 [1] was over 1000 nM.
In the case of `C/C(=N\N=c1/[nH]c2cc(Cl)c(Cl)cc2n1C)c1ccc(F)cn1`, the IC50 [1] is reported as 18 nM.
In the case of `C/C(=N\N=c1/[nH]c2cc(F)c(F)cc2n1C)c1cccnc1`, the IC50 [1] is reported as over 1000 nM.
